Activity calls are given as the source filed them. No cut-off for these calls is given here.
How the values were obtained:
Jurkat [1] = experiment: Phototoxicity against human Jurkat cells irradiated with 2.5 J/cm'2 after 72 hrs by MTT assay; format: functional, cell-based; settings: light or radiation study
Method in brief: (§1)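 Cells were seeded at 8 × 10³ and preincubated 18 h at 37 °C, 5% CO₂. Jurkat and K-562 grew in RPMI-1640, MCF-7 and NCTC-2544 in DMEM, and LoVo in Ham's F12, all with 10% FBS plus penicillin and streptomycin. Compounds in DMSO were diluted in HBSS, pH 7.2 (range 20–0.31; DMSO ≤1%) and applied 30 min at 37 °C. Wells were then UV-A irradiated (365 nm; 2.5 or 3.75 J/cm²), medium was replaced, and MTT was read after 72 h.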

Jurkat [2] = experiment: Cell cycle arrest in human Jurkat cells assessed as accumulation in S phase at 1 uM irradiated with 20 J/cm'2 after 24 hrs by flow cytometry; format: functional
Method in brief: (§2)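 Exponentially growing Jurkat cells (5 × 10⁵) were irradiated with compound present. Drug was removed, and cells were kept 24 h in RPMI-1640, fixed in ice-cold 70% ethanol, and treated overnight with RNAse (10 KU/mL) in PBS. Cells were stained with propidium iodide and run on a flow cytometer, with DNA content reported as the fraction of cells in each cycle phase.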

Jurkat [3] = experiment: Induction of apoptosis in human Jurkat cells assessed as lysosomal dysfunction at 1 uM after 4 hrs post-irradiation with 2.5 J/cm'2 using acridine orange dye by flow cytometry; format: functional
Method in brief: (§3)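 Jurkat cells were irradiated (2.5 J/cm²) with compound present and collected at 2 and 4 h. They were resuspended in RPMI-1640 containing acridine orange, and the percentage of red-fluorescent cells (intact lysosomes) was scored by flow cytometry. Values are mean ± SD of at least three independent experiments.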

Nucleic Acid [4] = experiment: Binding affinity to salmon testes DNA assessed as intercalation by linear dichroism experiment; format: nucleic-acid assay; settings: Salmonidae
Method in brief: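 Salmon testes DNA was mixed with compound at [Drug]/[DNA] ratios of 0, 0.02 and 0.04 in 10 mM phosphate buffer, pH 7.2. Samples were oriented in a rotating cylindrical flow cuvette (0.14 cm path, 800 rpm), and linear dichroism spectra were recorded over roughly 250–450 nm.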

[5] = Photodamaging activity to ribonuclease irradiated with 2.5 J/cm'2 UV light assessed as increase in carbonyl content; format: physicochemical
Method in brief: (§4)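 BSA or RNase A at 2 mg/mL in phosphate buffer was irradiated with the compound in a quartz cuvette for various times. Carbonyl content was measured spectrophotometrically after 2,4-dinitrophenylhydrazine derivatization.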

[6] = Photodamaging activity to bovine serum albumin irradiated with 2.5 J/cm'2 UV light assessed as increase in carbonyl content; format: physicochemical; settings: cattle; method in brief: as §4
Nucleic Acid [7] = experiment: Binding affinity to UV irradiated pBR322 assessed as strand break by electrophoresis; format: nucleic-acid assay; settings: Escherichia coli
Method in brief: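 Plasmid irradiated with the compound. Aliquots were then incubated at 37 °C with Fpg or Endo III. Bands were quantified densitometrically and supercoiled (Form I) and open circular (Form II) fractions were calculated.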

Jurkat [8] = experiment: Induction of lipid peroxidation in human Jurkat cells irradiated with 2.5 J/cm'2 assessed as increase in malondialdehyde production after 24 hrs by TBARS assay relative to untreated control; format: functional, cell-based
Method in brief: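 Jurkat cells (500,000) were irradiated (2.5 J/cm²) with compound present and incubated 24 h. Supernatant was kept with BHT, and cells were lysed in 1% SDS, with protein measured by the Peterson method. Malondialdehyde was measured by thiobarbituric acid reaction (fluorescence, 553 nm) against a 1,1,3,3-tetraethoxypropane standard curve. Results are given as nmol TBARS normalized to protein.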

Jurkat [9] = experiment: Induction of apoptosis in human Jurkat cells assessed as lysosomal dysfunction at 1 uM after 2 hrs post-irradiation with 2.5 J/cm'2 using acridine orange dye by flow cytometry; format: functional; method in brief: as §3
Jurkat [10] = experiment: Induction of apoptosis in human Jurkat cells assessed as lysosomal dysfunction at 2.5 uM after 2 hrs post-irradiation with 2.5 J/cm'2 using acridine orange dye by flow cytometry; format: functional
Method in brief: (§5)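 Jurkat cells were irradiated (2.5 J/cm² UV-A) with the compound and collected 2 or 4 h later. They were resuspended in RPMI-1640 containing acridine orange 1 µM. Intact-lysosome cells were scored by red fluorescence on flow cytometry. Values are means ± SD of at least three independent experiments.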

Jurkat [11] = experiment: Induction of apoptosis in human Jurkat cells assessed as lysosomal dysfunction at 2.5 uM after 4 hrs post-irradiation with 2.5 J/cm'2 using acridine orange dye by flow cytometry; format: functional; method in brief: as §5
Jurkat [12] = experiment: Induction of apoptosis in human Jurkat cells assessed as increase in mitochondrial ROS production at 1 uM after 6 hrs post-irradiation with 2.5 J/cm'2 by FACS analysis; format: functional
Method in brief: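 Jurkat cells were irradiated (2.5 J/cm²) with compound present and collected 6 h later. They were resuspended in HBSS with hydroethidine and DCFDA (2.5 and 5, respectively) and held at 37 °C for 15 or 30 min. Flow cytometry used 488 nm excitation, reading 620 nm for HE and 530 nm for DCF, with at least 10,000 events. Values are mean ± SD, three independent experiments.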

Jurkat [13] = experiment: Induction of apoptosis in human Jurkat cells assessed as increase in mitochondrial ROS production at 2.5 uM after 6 hrs post-irradiation with 2.5 J/cm'2 by FACS analysis; format: functional
Method in brief: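 Jurkat cells were collected 6 h after UV-A irradiation (2.5 J/cm²) with the compound and resuspended in HBSS with hydroethidine 2.5 µM or DCFDA 5 µM. They were incubated at 37 °C for 15 or 30 min. Flow cytometry used 488 nm excitation, with emission at 620 nm (HE) or 530 nm (DCF), acquiring ≥10,000 events. Values are means ± SD of three independent experiments.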

Jurkat [14] = experiment: Induction of apoptosis in human Jurkat cells assessed as induction of loss of membrane potential at 2.5 uM after 4 hrs post-irradiation with 20 J/cm'2 by flow cytometry; format: functional
Method in brief: (§6)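 JC-1 probe at 1 µg/mL in HBSS was added to Jurkat cells spun down 2 or 4 h after UV-A irradiation with the compound. Green (FL1) and orange (FL2) fluorescence were read by flow cytometry, ≥10,000 events per sample. Values are means ± SD of at least three independent experiments.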

Jurkat [15] = experiment: Induction of apoptosis in human Jurkat cells assessed as induction of loss of membrane potential at 2.5 uM after 2 hrs post-irradiation with 20 J/cm'2 by flow cytometry; format: functional; method in brief: as §6
Jurkat [16] = experiment: Induction of apoptosis in human Jurkat cells assessed as induction of loss of membrane potential at 2.5 uM after 4 hrs post irradiation with 20 J/cm'2 using JC1 staining by FACS; format: functional; method in brief: as §6
Jurkat [17] = experiment: Induction of apoptosis in human Jurkat cells assessed as induction of loss of membrane potential at 2.5 uM after 2 hrs post-irradiation with 20 J/cm'2 using JC1 staining by FACS; format: functional; method in brief: as §6
Jurkat [18] = experiment: Cell cycle arrest in human Jurkat cells assessed as accumulation in subG1 phase at 1 uM irradiated with 20 J/cm'2 after 24 hrs by flow cytometry; format: functional; method in brief: as §2
[19] = Phototoxicity against human sNCTC-2544 cells irradiated with 3.75 J/cm'2 after 72 hrs by MTT assay; format: functional, cell-based; settings: NCTC-2544, light or radiation study; method in brief: as §1
[20] = Phototoxicity against human sNCTC-2544 cells irradiated with 2.5 J/cm'2 after 72 hrs by MTT assay; format: functional, cell-based; settings: NCTC-2544, light or radiation study; method in brief: as §1
MCF7 [21] = experiment: Phototoxicity against human MCF7 cells irradiated with 3.75 J/cm'2 after 72 hrs by MTT assay; format: functional, cell-based; settings: MCF7, light or radiation study; method in brief: as §1
MCF7 [22] = experiment: Phototoxicity against human MCF7 cells irradiated with 2.5 J/cm'2 after 72 hrs by MTT assay; format: functional, cell-based; settings: MCF7, light or radiation study; method in brief: as §1
LoVo [23] = experiment: Phototoxicity against human LoVo cells irradiated with 3.75 J/cm'2 after 72 hrs by MTT assay; format: functional, cell-based; settings: light or radiation study; method in brief: as §1
LoVo [24] = experiment: Phototoxicity against human LoVo cells irradiated with 2.5 J/cm'2 after 72 hrs by MTT assay; format: functional, cell-based; settings: light or radiation study; method in brief: as §1
K562 [25] = experiment: Phototoxicity against human K562 cells irradiated with 3.75 J/cm'2 after 72 hrs by MTT assay; format: functional, cell-based; settings: K562, light or radiation study; method in brief: as §1
K562 [26] = experiment: Phototoxicity against human K562 cells irradiated with 2.5 J/cm'2 after 72 hrs by MTT assay; format: functional, cell-based; settings: K562, light or radiation study; method in brief: as §1
Jurkat [27] = experiment: Cell cycle arrest in human Jurkat cells assessed as accumulation in G1 phase at 1 uM irradiated with 25 J/cm'2 after 24 hrs by flow cytometry
Jurkat [28] = experiment: Cell cycle arrest in human Jurkat cells assessed as accumulation in G2/M phase at 1 uM irradiated with 25 J/cm'2 after 24 hrs by flow cytometry
Jurkat [29] = experiment: Phototoxicity against human Jurkat cells irradiated with 3.75 J/cm'2 after 72 hrs by MTT assay; format: functional, cell-based; settings: light or radiation study; method in brief: as §1
Jurkat [30] = experiment: Induction of apoptosis in human Jurkat cells assessed as induction of loss of membrane potential at 1 uM after 2 hrs post-irradiation with 20 J/cm'2 using JC1 staining by FACS; format: functional
Method in brief: (§7)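 Irradiated Jurkat cells treated with compound were collected 2 and 4 h after irradiation and resuspended in HBSS containing JC-1. Green (FL1) and orange (FL2) fluorescence were read by flow cytometry, with at least 10,000 events per sample. Values are mean ± SD of at least three independent experiments.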

Jurkat [31] = experiment: Induction of apoptosis in human Jurkat cells assessed as induction of loss of membrane potential at 1 uM after 4 hrs post irradiation with 20 J/cm'2 using JC1 staining by FACS; format: functional; method in brief: as §7
Jurkat [32] = experiment: Induction of apoptosis in human Jurkat cells assessed as induction of loss of membrane potential at 1 uM after 2 hrs post-irradiation with 20 J/cm'2 by flow cytometry; format: functional; method in brief: as §7
Jurkat [33] = experiment: Induction of apoptosis in human Jurkat cells assessed as induction of loss of membrane potential at 1 uM after 4 hrs post-irradiation with 20 J/cm'2 by flow cytometry; format: functional; method in brief: as §7
Jurkat [34] = experiment: Induction of apoptosis in human Jurkat cells assessed as phosphatidylserine esposure after 30 mins using annexin-V FITC and PI staining by flow cytometry; format: functional, cell-based
Method in brief: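 Jurkat cells (100,000) were irradiated (2.5 J/cm²) with compound present and centrifuged 30 min, 1 h or 2 h later. They were stained with Annexin V-FITC/PI for 15 min in the dark, and FITC (FL1) and PI (FL3) were read by flow cytometry, with at least 10,000 events. Cells were classed as intact, early apoptotic, late apoptotic/necrotic or necrotic. Values are the mean of three experiments.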

| SMILES | IC50 (Jurkat [1]) | Activity (Jurkat [2]) | Activity (Jurkat [3]) | Activity (Nucleic Acid [4]) | Activity (Jurkat [8]) | Activity (Jurkat [9]) | Activity (Jurkat [12]) | Activity (Jurkat [18]) | IC50 [19] | IC50 [20] | IC50 (MCF7 [21]) | IC50 (MCF7 [22]) | IC50 (LoVo [23]) | IC50 (LoVo [24]) | IC50 (K562 [25]) | IC50 (K562 [26]) | Activity (Jurkat [27]) | Activity (Jurkat [28]) | further results |
| --- | --- | --- | --- | --- | --- | --- | --- | --- | --- | --- | --- | --- | --- | --- | --- | --- | --- | --- | --- |
| O=c1ccc2ccc3occc3c2o1 [ANGELICIN] | 1000 nM | 46.7% | 6.63% | Active | Dose-dependent effect | 9.82% | Active | 30.8% | 900 nM | 4200 nM | 1500 nM | 4400 nM | 1500 nM | 3600 nM | 1000 nM | 1200 nM | 12.3% | 10.2% | Activity [5]: Active; Activity [6]: Active; Activity (Nucleic Acid [7]): Active; Activity (Jurkat [10]): 15.03%; Activity (Jurkat [11]): 50.85%; Activity (Jurkat [13]): 15.82%; Activity (Jurkat [14]): 41.2%; Activity (Jurkat [15]): 1.08%; Activity (Jurkat [16]): 58.8%; Activity (Jurkat [17]): 98.92% |
| CCOC(=O)c1cc2c(n1C)-c1[nH]c(=O)c(S(=O)(=O)c3ccccc3)cc1CC2 | 700 nM | 6.6% | 36.97% | inactive | Dose-dependent effect | 29.72% | 0.7% | 63.3% | 1100 nM | 1200 nM | 1000 nM | 1200 nM | 1000 nM | 1100 nM | 900 nM | 1000 nM | 16.1% | 14% | IC50 (Jurkat [29]): 500 nM; Activity (Jurkat [30]): 98.68%; Activity (Jurkat [31]): 94.8%; Activity (Jurkat [32]): 1.3%; Activity (Jurkat [33]): 5.14%; Activity (Jurkat [34]): Active |

From ChEMBL document CHEMBL1177638, “Synthesis of pyrrolo[3,2-h]quinolinones with good photochemotherapeutic activity and no DNA damage” (Bioorg Med Chem, 2010)
